Experimental data gathered from unrelated publications.
pEC50, pIC50: −log10 of the molar value.
Antigen peptide transporter 1/Antigen peptide transporter 2: Antigen peptide transporter 1/Antigen peptide transporter 2 (Homo sapiens, UniProt Q03518+Q03519)
Slc6a3: Sodium-dependent dopamine transporter (Slc6a3, Rattus norvegicus, UniProt P23977)

`CC[C@H](C)[C@H](NC(=O)[C@H](C)NC(=O)CN)C(=O)N[C@@H](CC(=O)O)C(=O)N[C@@H](CCCCN)C(=O)N1CCC[C@H]1C(=O)N[C@H](C(=O)N[C@@H](CC(C)C)C(=O)N[C@@H](CCCCN)C(=O)O)[C@@H](C)CC` has a pIC50 of 5.09 (Antigen peptide transporter 1/Antigen peptide transporter 2; ligand displacement).
`O=c1c(O)c(-c2ccc(O)c(O)c2)oc2cc(O)cc(O)c12` gave a pIC50 of 5.35 (CX3C chemokine receptor 1 (CX3CR1, Homo sapiens, UniProt P49238); β-arrestin recruitment, antagonist).
`COC(=O)C(NC(=O)c1cn(CCCCCO)c2ccccc12)C(C)(C)C` (centres unmarked) has a pIC50 of 6.98 (Cannabinoid receptor 1 (Cnr1, Rattus norvegicus, UniProt P20272); ligand displacement, radioligand; cell membranes).
With `CNC(C)C(=O)c1cccc(Cl)c1` (centres unmarked) the pIC50 was 6.47 (Slc6a3; transporter uptake, inhibitor, radiometric).
For `COc1ccc2cccc(C(CO)CNC(=O)CF)c2c1` (centres unmarked), the pEC50 was 7.75 (Melatonin receptor type 1B (MTNR1B, Homo sapiens, UniProt P49286); cAMP, agonist, TR-FRET).
With `CC[C@H](C)[C@H](NC(=O)[C@H](CC(C)C)NC(=O)[C@@H](N)CO)C(=O)NCC(=O)N[C@@H](CCCCN)C(=O)N[C@H](C(N)=O)C(C)C` the pEC50 was 4.55 (Proteinase-activated receptor 2 (F2RL1, Homo sapiens, UniProt P55085); calcium signal, agonist).
With `CSCC[C@H](NC(=O)[C@@H]1CCCN1C(=O)[C@H](CCCNC(=N)N)NC(=O)[C@H](CC(C)C)NC(=O)[C@@H]1CCCN1C(=O)[C@@H](NC(=O)[C@H](C)N)C(C)C)C(=O)N[C@H](C(=O)N[C@@H](Cc1ccc(O)cc1)C(=O)N[C@@H](C)C(=O)O)[C@@H](C)O` the pIC50 was 5.30 (Antigen peptide transporter 1/Antigen peptide transporter 2; ligand displacement).
`CC(NC(C)(C)C)C(=O)c1ccccc1` (centres unmarked) has a pIC50 of 5.88 (Slc6a3; transporter uptake, inhibitor, radiometric).
